Measurements of several laboratories.
Compare with care: the assays were run in different laboratories.
Target: Ephrin type-A receptor 7 (EPHA7, Homo sapiens, UniProt Q15375)

Structure (SMILES) | read-out | action | method | tested at | endpoint | result
Cc1ccc(Nc2nccc(N(C)c3ccc4c(C)n(C)nc4c3)n2)cc1S(N)(=O)=O | enzyme activity | inhibitor |  | 0.3 µM | inhibition | 1%
Cc1ccc(NC(=O)c2ccc(C)c(C(F)(F)F)c2)cc1C#Cc1nn(C2CCC(O)CC2)c2ncnc(N)c12 (centres unmarked) | cell-free assay |  |  | 10 µM | remaining signal | 0%
CNC(=O)c1cc(Oc2ccc(NC(=O)Nc3ccc(Cl)c(C(F)(F)F)c3)cc2)ccn1 | enzyme activity | inhibitor |  | 10 µM | inhibition | 90%
Cc1c(C(=O)O)cc(-c2ccc(C3CCNCC3)cc2)c2ccc(-c3ccc(C(F)(F)F)cc3)cc12 | cell-free assay |  | competition with immobilised ligand | 1 µM | remaining binding | 100%
CC(C)(O)[C@H]1CC[C@H](Nc2ccc3ncc(-c4cccc(C(F)(F)F)c4)n3n2)CC1 | enzyme activity | inhibitor |  | 1 µM | remaining activity | 93.3%
CCCCNc1ncc2c(-c3ccc(F)cc3)nn(C[C@H]3CC[C@H](N)CC3)c2n1 | target engagement in cells | inhibitor | chemoproteomics | 20 mM | inhibition | 43.9%
Cc1ccc(C(=O)Nc2ccc(CN3CCN(C)CC3)c(C(F)(F)F)c2)cc1C#Cc1cnc2cccnn12 | cell-free assay |  |  | 23.5 nM | remaining signal | 81%
Cc1sc(C(=O)NC2COC2)cc1-n1cc(NC(=O)Nc2c(F)cccc2Cl)cn1 | enzyme activity | inhibitor |  | 10 µM | remaining activity | 98.6%
CC(C)(C)c1nc(-c2cccc(NS(=O)(=O)c3c(F)cccc3F)c2F)c(-c2ccnc(N)n2)s1 | enzyme activity | inhibitor | radiometric | 1 µM | remaining activity | 102%
COc1ccc2c(c1)O[C@@H](c1ccc(OC)c(OC)c1)C[C@H]2NC(=O)C1(c2ccc3c(c2)OC(F)(F)O3)CC1 | cell-free assay |  | competition with immobilised ligand | 1 µM | remaining binding | 86%
CCN(CC)CCNC(=O)c1c(C)[nH]c(/C=C2\C(=O)Nc3ccc(F)cc32)c1C | enzyme activity | inhibitor |  | 10 µM | inhibition | 78%
Nc1ncnc2occ(-c3ccc(NC(=O)Nc4cc(C(F)(F)F)ccc4F)cc3)c12 | cell-free assay |  |  | 20 µM | remaining signal | 0%
CS(=O)(=O)c1cc(C2(NC(=O)c3cncc4c3cnn4-c3ccc(F)cc3)CC2)ccn1 | cell-free assay |  | competition with immobilised ligand | 1 µM | remaining binding | 92%
Cc1ccc(C(=O)NCc2ccsc2)cc1C#Cc1cn(C(C)C)c2ncnc(N)c12 | enzyme activity | inhibitor |  | 1 µM | activity vs control | 21%
CC(=O)C1=C(C)N(c2cccc(C(F)(F)F)c2)C(=O)N[C@@H]1c1ccc(C#N)nc1 | cell-free assay |  | competition with immobilised ligand | 1 µM | remaining binding | 100%
N#CCCc1ccc2c(c1)-c1[nH]c3ccc([N+](=O)[O-])cc3c1CC(=O)N2 | cell-free assay |  |  | 0.5 µM | remaining signal | 95.3%
CO[C@@H](C)c1c(Nc2ccc([C@H](N(C)C(=O)C3CCS(=O)(=O)CC3)C(F)(F)F)cc2)cnc2cc(Cl)nn12 | cell-free assay |  | competition with immobilised ligand | 1 µM | remaining binding | 84%
CCN(CC)c1ccc(C2=NNC(=O)CC2C)cc1[N+](=O)[O-] (centres unmarked) | enzyme activity | inhibitor |  | 10 µM | remaining activity | 91%
C[C@@H](c1cccc(C#N)c1)n1cc(Cl)cc(C(N)=O)c1=N | cell-free assay |  | competition with immobilised ligand | 1 µM | remaining binding | 100%
COc1cc(Cl)c(C(=O)N[C@@H](CN[C@H]2CC[C@@H](N)CC2)Cc2ccc(C#N)cc2)cc1-c1ccc(CN[C@H](C)c2ccc(C)cc2)o1 | enzyme activity | inhibitor |  | 1 µM | remaining activity | 105%
